UCH37 DUB inh: inhibitors of human UCH37 deubiquitinase, primary screen, biochemical, Ub-AMC cleavage, fluorescence | purified proteasome/UCH37 | Ubiquitin carboxyl-terminal hydrolase isozyme L5 (Homo sapiens), Q9Y5K5 | inhibition, % (concentration not given with the values) | 330,000 tested, 0.33% active;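 active = mean inhibition over replicate wells above about 20%, limit read from the data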;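 note: 0% = compound-free wells with enzyme and 100% = wells lacking proteasome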
Target sequence (Q9Y5K5 whole entry, looked up): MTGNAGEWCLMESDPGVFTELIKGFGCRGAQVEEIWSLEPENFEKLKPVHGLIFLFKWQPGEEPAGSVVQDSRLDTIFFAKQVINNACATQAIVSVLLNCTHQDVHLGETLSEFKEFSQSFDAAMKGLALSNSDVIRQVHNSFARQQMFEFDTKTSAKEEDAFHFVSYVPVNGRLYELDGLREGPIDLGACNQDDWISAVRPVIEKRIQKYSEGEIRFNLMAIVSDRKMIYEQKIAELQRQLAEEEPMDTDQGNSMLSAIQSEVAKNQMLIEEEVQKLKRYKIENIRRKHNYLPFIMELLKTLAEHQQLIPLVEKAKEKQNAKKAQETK
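assay system = human UCH37 enzyme supplied as purified proteasome complex | amount = proteasome at 0.15 nM in the dispensed enzyme solution | schedule = 30 min compound-proteasome preincubation then 25 min substrate reaction, room temperature | measured by = fluorescence, ex 355 nm, em 460 nm | benchmarks = no-proteasome wells (full inhibition) and compound-free wells (no inhibition)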
CASP6 VEID inh: human caspase-6 inhibitors, primary screen, biochemical, VEID-R110 fluorescence, single point, set 2. 350,000 tested, 0.53% active. inhibition, % at 12.5 µM. purified caspase-6, Z-VEID-R110 cleavage fluorescence. AID 686996, 2013. P55212;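 active = mean inhibition across replicates at least about 35%, with every replicate also reaching that limit, limit read from the data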;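 note: 0% = median of neutral control wells and 100% = no fluorescence left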
Target sequence (P55212 24-179 limits assumed): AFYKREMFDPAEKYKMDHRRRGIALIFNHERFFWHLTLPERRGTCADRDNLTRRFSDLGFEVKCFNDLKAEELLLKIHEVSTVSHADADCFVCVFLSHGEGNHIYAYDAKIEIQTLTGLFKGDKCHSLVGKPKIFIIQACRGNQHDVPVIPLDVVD
Target sequence (P55212 194-293 limits assumed): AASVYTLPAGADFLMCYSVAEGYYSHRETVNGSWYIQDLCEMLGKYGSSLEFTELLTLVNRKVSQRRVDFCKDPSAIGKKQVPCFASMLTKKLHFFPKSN
SIRT5 inh: SIRT5 desuccinylase inhibitors, primary screen, biochemical, fluorescence imaging, single point, set 5; NAD-dependent protein deacylase sirtuin-5, mitochondrial (Homo sapiens), Q9NXA8; inhibition, % at 15 µM; 330,000 tested, 1.1% active; Purified SirT5, succinyl-peptide AMC, trypsin-coupled fluorescence; in the data active = inhibition above about 15%
FGF22 binding-1: binders of human FGF22 protein, primary screen, FGF22 synaptogenesis inhibitor project, biophysical, thermal shift, single point; Fibroblast growth factor 22 (Homo sapiens), Q9HCT0; recombinant FGF22 thermal shift, SYPRO orange fluorescence; percent of sucrose octasulfate shift, DMSO zero; activity (Tm shift, normalised), % at 9.99 µM; 340,000 tested, 1.5% active; AID 651658, 2012;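 active = mean Tm shift, scaled 0 neutral to 100 positive control, at about 1.3% or above, every replicate too, limit read from the data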
NSD2 HMT inh: NSD2 histone methyltransferase inhibitors, primary screen, biochemical, AlphaScreen, single concentration, set 2 | 310,000 tested, 0.54% active | NSD2 peptide methylation, 120 min | Histone-lysine N-methyltransferase NSD2 (Homo sapiens), O96028 | inhibition, % at 12.5 µM; in the data active = inhibition above about 50%
FGF22 binding-2: binders of human FGF22 protein, dose response, FGF22 synaptogenesis inhibitor project, biophysical, thermal shift, cherry-pick retest; 1,000 tested, 2% active; shares compounds with FGF22 binding-1; AID 720646, 2013; recombinant FGF22 thermal shift, SYPRO orange fluorescence; thermal shift activity, °C (ΔTm) at 38 µM;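 active = fitted rise in melting shift crosses a set limit at or below the top valid dose tested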
SYPRO no-protein: compound-only thermal shift signal without protein, dose response, artefact control for FGF22 binder project, biochemical, cherry-picked samples, RT-PCR instrument. shares compounds with FGF22 binding-1. compound-only SYPRO orange thermal shift counter-screen, no protein. AC50, µM (highest dose often 38 µM). 1,000 tested, 2% active;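 active = rising signal whose fitted curve reaches the 0.54 level within the top valid dose, showing a melting point, actives reach about 13 µM in these data; inactive = the rest, including activity in the opposite direction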; note: value is where the raw curve crosses a fixed level and not half-maximal
The depositor's hits bear a star; i = inactive; . = no result shown; ! = not confirmed by another sample; [ ] = dose if it differs, or a comment. The list is not random: actives were taken first. Their share in the collection is about 2.6%.

SMILES | UCH37 DUB inh | CASP6 VEID inh | SIRT5 inh | FGF22 binding-1 | NSD2 HMT inh | FGF22 binding-2 | SYPRO no-protein
COc1cccc(C(=O)Nc2cccc(NC(=O)c3cccs3)c2)c1 | 6.0 | -0.9 | 1.1 | 1.9* | -1.4 | -0.032 | i
COc1ccccc1N1CCN(C2CCN(C(=O)c3ccc(F)cc3)CC2)CC1 | 0.7 | -5.2 | 1.6 | 0.0 | -0.1 | . | .
CC(=O)OCC(=O)[C@@]12OC(C)(C)O[C@@H]1C[C@H]1[C@@H]3C[C@H](F)C4=CC(=O)C=C[C@]4(C)[C@@]3(F)[C@@H](O)C[C@@]12C | 3.4 | . | . | . | . | . | .
C[C@H](CO)N1C[C@H](C)[C@H](CN(C)S(=O)(=O)c2ccc(F)cc2)OCc2cnnn2CCCC1=O | . | 0.2 | -4.6 | 1.5*! | . | -0.09[42 µM] | i
COCC(=O)N1C[C@@H]2[C@H](c3ccccc31)[C@H](CO)N2C(=O)c1ccccc1F | . | 1.1 | 3.1 | 1.7* | . | -0.17[42 µM] | i
COc1ccc(NC(=O)N2C[C@@H](O)COC[C@H]3O[C@H](CC(=O)NCc4ccccc4OC)CC[C@@H]32)cc1 | . | 0.0 | -1.9 | -0.1 | . | . | .
COc1ccc(C(C)(NC(C)=O)c2nc(-c3ccncc3)cs2)cc1 (stereo not given) | . | -3.6 | . | 18.1* | 0.4 | 0.046 | i
COc1cc(NC(=O)c2ccc3c(c2)OCCO3)ccc1NC(=O)c1cccs1 | 3.6 | 3.7 | 3.7 | 2.0* | 3.7 | -0.196 | 10.2µM*
C[C@@H]1CN([C@@H](C)CO)S(=O)(=O)c2ccc(-c3ccccc3)cc2O[C@@H]1CN(C)C(=O)Nc1ccccc1F | . | -0.4 | 1.9 | 0.0 | . | . | .
O=Cc1cc(N=Nc2cccc(C(=O)O)c2)ccc1O | 16.9 | 7.9 | 4.5 | 2.0* | 1.6 | 0.065 | i
Cc1ccccc1Cn1cnc2ccccc2c1=O | 4.8 | -2.0 | -5.1 | -0.2 | -1.0 | . | .
CCCN(C)C[C@@H]1Oc2cc(C#Cc3ccccn3)ccc2S(=O)(=O)N([C@@H](C)CO)C[C@@H]1C | . | -6.1 | -2.8 | 0.1 | . | . | .
CCOC(=O)N1CCN(C2=C(NS(=O)(=O)c3ccc(Br)cc3)C(=O)c3ccccc3C2=O)CC1 | . | 4.5 | . | -0.5 | 27.4 | . | .
C[C@@H]1CN([C@@H](C)CO)C(=O)CCCn2nncc2CO[C@H]1CN(C)Cc1ccccc1C(=O)O | . | -0.3 | 3.8 | 1.3* | . | -0.096[42 µM] | i
CCC(=O)Nc1ccc2c(c1)C(=O)N(C)C[C@H](OC)[C@@H](C)CN[C@@H](C)CO2 | . | -9.3 | -9.9 | -0.2 | . | . | .
CN(CC(=O)Nc1ccc(Cl)c(Cl)c1)C(=O)c1ccccc1SCC(=O)N1CCCC1 | . | 1.3 | . | -0.3 | -4.9 | . | .
CNC[C@H]1Oc2ccc(NC(=O)Nc3ccc(OC)cc3)cc2C(=O)N([C@H](C)CO)C[C@@H]1C | . | -1.4 | 4.1 | 1.4* | . | 0.098[42 µM] | i
C[C@@H]1CN([C@@H](C)CO)C(=O)c2cccc(NC(=O)c3nc4ccccc4s3)c2O[C@@H]1CN(C)Cc1ccccc1 | . | -4.8 | 5.7 | -0.5 | . | . | .
C/C=C/c1ccc2c(c1)O[C@@H](CN(C)C(=O)Nc1ccc(F)cc1)[C@@H](C)CN([C@H](C)CO)S2(=O)=O | . | -0.6 | -3.9 | . | . | -0.092 | i
O=c1oc(-c2ccco2)nc2c1cnn2-c1ccccc1 | -1.6 | . | . | . | -3.0 | . | .
O=c1ccc2nc3ccccc3sc-2c1 | . | 4.4 | 0.6 | 1.7* | 27.4 | -0.447 | i
C[C@@H]1CN([C@H](C)CO)C(=O)c2cccc(NC(=O)NC3CCCCC3)c2O[C@H]1CN(C)S(=O)(=O)c1ccc(F)cc1 | . | 0.6 | -1.1 | -0.2 | . | . | .
CCOc1ccc(S(=O)(=O)NCC2(N3CCCCC3)CCCCC2)cc1 | 3.0 | -1.1 | -1.5 | -0.5 | 1.3 | . | .
O=S(=O)(NCC[C@@H]1CC[C@@H](NS(=O)(=O)c2cccc(F)c2)[C@H](CO)O1)c1cccc(F)c1 | . | 0.8 | 3.1 | -0.1 | . | . | .
CCSc1nnc(NC(=O)Cc2cccc(OC)c2)s1 | 1.7 | . | . | . | -6.6 | . | .
SMILES | UCH37 DUB inh | CASP6 VEID inh | SIRT5 inh | FGF22 binding-1 | NSD2 HMT inh | FGF22 binding-2 | SYPRO no-protein
COc1ccc2c3c([nH]c2c1)[C@@H](CO)N(Cc1ccccc1OC)CC31CN(S(=O)(=O)c2ccccc2)C1 | . | -0.7 | -1.3 | -0.2 | . | . | .
CN(C)CC(=O)Nc1ccc2c(c1)[C@@H]1C[C@H](CC(=O)N(C)C)O[C@@H](CO)[C@@H]1O2 | . | -0.9 | -4.7 | 2.3* | . | 0.116 | i
CN(CC(=O)Nc1ccccc1Cl)C(=O)COC(=O)c1nc(Cl)ccc1Cl | 2.7 | 1.2 | 0.0 | 1.6* | -1.7 | 0.041 | i
O=C(O)C[C@@H]1C[C@H]2c3cc(NC(=O)Nc4ccc(C(F)(F)F)cc4)ccc3O[C@H]2[C@@H](CO)O1 | . | 4.7 | 5.5 | 23.3* | . | -0.169 | i
C[C@H]1CN([C@@H](C)CO)C(=O)Cc2cc(NC(=O)Cn3cnnn3)ccc2O[C@@H]1CN(C)S(=O)(=O)c1ccc(Cl)cc1 | . | 2.7 | -7.4 | -0.1 | . | . | .
CN(C(=O)CCc1nnc(CCCCc2ccccc2)o1)C1CCOCC1 | 6.5 | -1.3 | -0.7 | 1.4* | 2.1 | 0.034 | i
CCN1C(=O)c2cccc3c(S(=O)(=O)Nc4ccc(O)c(C(=O)O)c4)ccc1c23 | 10.3 | 14.0 | 5.4 | 8.4* | 2.7 | 0.045 | i
COc1ccc(NN=C(C)c2cnnc(-c3ccccc3)n2)cc1 | 5.8 | . | . | . | . | . | .
CC1C(=O)Nc2ccc(S(=O)(=O)NCCc3ccc(Cl)cc3)cc2NC1=O (stereo not given) | 2.8 | 0.2 | -1.3 | 1.6* | . | -0.372 | i
O=C(CN(Cc1ccccc1)S(=O)(=O)c1ccccc1)N/N=C/c1ccccc1C(=O)O | . | 3.6 | 0.5 | 2.3* | -6.3 | -0.102 | i
S=C(Nc1ccc(N2CCOCC2)cc1)Nc1ccc2snnc2c1 | 2.0 | 8.9 | -6.0 | 1.6* | 26.5 | -0.226 | i
O=C(O)c1ccc(NC(=O)c2cccc(S(=O)(=O)Nc3ccc(C(=O)O)cc3)c2)cc1 | 0.6 | 4.2 | 5.8 | 2.1* | 1.9 | 0.216 | i

High-throughput results deposited in PubChem by several laboratories.
